Active and inactive are the calls of the source.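 Rule for the calls: active = at least one off-target enzyme showing weaker fluorescent probe labeling in any proteome panel; inactive = no off-target enzyme affected in any panel.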
The compounds below were run on Membrane Proteome (assay: proteome-wide probe labelling blockade by competitive ABPP – cell lysate, gel-based fluorescence, soluble and membrane fractions, selectivity assay for PAD4 inhibitor project, late-stage follow-up (AID 651628)). Conditions: MCF7 proteome, CA-Rh gel-based ABPP, anti-target count, at 50 µM, stronger effect = higher value.
How it was run: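 Material: MCF7 cell proteome, soluble or membrane fraction | Medium: DPBS | Doses: Compound at 10 or 50 µM | Schedule: Compound 1 h, probe 1 h, 25 °C | Measured by: SDS-PAGE separation with in-gel fluorescence scanning of labelled bands | Control set: DMSO-only reference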

SMILES	number of anti-targets
NC1=CC(=O)c2cccnc2C1=O	0 (inactive)
COC1=C(Br)C(=O)c2nc(-c3ccccn3)ccc2C1=O	> 5 (active)
COC1=C(Br)C(=O)c2ncccc2C1=O	> 5 (active)
COC(=O)c1cccc(-c2ccc3c(n2)C(=O)C(N)=CC3=O)n1	0 (inactive)
COC1=C(N)C(=O)c2ncccc2C1=O	0 (inactive)
COC1=CC(=O)c2nc(C#N)ccc2C1=O	> 5 (active)
O=C1C=C(Br)C(=O)c2ncccc21	> 5 (active)
NC1=CC(=O)c2ccc(-c3ccccn3)nc2C1=O	0 (inactive)
COC1=C(I)C(=O)c2nc(C#N)ccc2C1=O	> 5 (active)
O=C1C(O)=C(O)C(=O)c2ncccc21	> 5 (active)
COC(=O)c1cccc(-c2ccc3c(n2)C(=O)C(Br)=CC3=O)n1	> 5 (active)
COC1=C(N)C(=O)c2nc(-c3nc(C(=O)O)c(C)c(-c4ccc(OC)c(OC)c4O)c3N)ccc2C1=O	0 (inactive)
COC(=O)c1nc(C(=O)OC)c(NC(C)=O)c(-c2ccccc2Br)c1C	0 (inactive)
NC1=CC(=O)c2ccc(-c3cccc(C(=O)O)n3)nc2C1=O	0 (inactive)
